The test system of one series is Mus musculus. As to the kind of experiment: Toxicity in BALB/c mouse xenografted with human MV4-11 cells assessed as effect on body weight at 10 to 30 mg/kg administered qd via oral gavage measured twice weekly. The format is organism-based. Conditions: in vivo. Summed up: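 Female BALB/c nude mice implanted subcutaneously with 5×10^6 MV4;11 cells in 50% matrigel/PBS. At about 230 mm³, mice randomized to vehicle, 10 or 30 mg/kg (10 ml/kg) once daily by oral gavage. Body weight and caliper tumor dimensions measured twice weekly; mean±sem.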
For orientation: Xenograft models place foreign cells or tissue in a host animal.

The target in series [1] is Tyrosine-protein phosphatase non-receptor type 1 (Homo sapiens, UniProt P18031). The series is described as follows: Inhibition of PTP1B (unknown origin) expressed in Escherichia coli BL21(DE3) using DIFMUP as substrate preincubated for 20 mins followed by substrate addition measured after 20 mins by phosphatase assay. Summed up: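 Phosphatases purified from E. coli and run as for SHP2 E76A: 20 min room-temperature preincubation with compound in 0.1 M sodium acetate pH 5.0, then DIFMUP at each enzyme's Km, 20 min, fluorescence 358/455 nm. Eight 3-fold dilutions in duplicate; IC50 from at least three independent experiments.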

The subject of the next series is MOLM-13. The series is described as follows: Antiproliferative activity against human MOLM13 cells at 3 to 6 uM after 2 days by CellTiter-Glo assay. The format is functional, cell-based. Summed up: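 3000 cells/well in 96-well plates, grown overnight, then inhibitor at indicated concentrations for 2 days (48 h). Viability by CellTiter-Glo; mean±s.d., n=3.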
A general note: ATP-based viability assays read luminescence as a measure of living cells.

Calls of active or inactive are those of the source. The rule behind the calls is not given here.

Tyrosine-protein phosphatase non-receptor type 1, sequence (P18031 whole entry): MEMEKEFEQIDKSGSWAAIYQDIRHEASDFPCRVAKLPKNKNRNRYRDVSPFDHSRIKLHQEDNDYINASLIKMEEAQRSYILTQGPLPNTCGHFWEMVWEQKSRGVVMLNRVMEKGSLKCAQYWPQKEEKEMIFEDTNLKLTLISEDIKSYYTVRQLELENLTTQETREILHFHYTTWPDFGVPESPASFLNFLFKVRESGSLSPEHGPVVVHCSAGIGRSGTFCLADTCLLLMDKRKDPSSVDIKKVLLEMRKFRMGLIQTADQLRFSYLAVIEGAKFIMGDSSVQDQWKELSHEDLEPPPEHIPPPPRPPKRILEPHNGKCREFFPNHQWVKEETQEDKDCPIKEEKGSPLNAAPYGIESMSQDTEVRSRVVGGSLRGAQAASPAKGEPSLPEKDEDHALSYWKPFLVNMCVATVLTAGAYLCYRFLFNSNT

`CC1(N)CCN(c2nc(-c3ccc4cc(Br)ccc4c3)cs2)CC1`: the Activity result with Mus musculus is reported as “Non-Toxic”. In addition, the IC50 (usually the concentration that gives 50% inhibition) in series [1] was 31.2 µM. Besides, the result with MOLM-13 was Active.

The record behind these values is ChEMBL document CHEMBL4028906, “Allosteric Inhibitors of SHP2 with Therapeutic Potential for Cancer Treatment” (J Med Chem, 2017).
